Results gathered from unrelated publications.
Each line is one published result; the experiments were not run side by side.
Pancreatic alpha-amylase: Pancreatic alpha-amylase (Homo sapiens, UniProt P04746)
CYP3A7: Cytochrome P450 3A7 (CYP3A7, Homo sapiens, UniProt P24462)
PDE4C: 3',5'-cyclic-AMP phosphodiesterase 4C (PDE4C, Homo sapiens, UniProt Q08493)
ALB: Albumin (ALB, Bos taurus, UniProt P02769)

Structure (SMILES) | target | observed | mode | technique | time | quantity | result
CCN(CC)c1ccc(/C=N/c2ccc(F)c(Cl)c2)c(O)c1 | Pancreatic alpha-amylase | enzyme activity | inhibitor | absorbance |  | IC50 | 190 µM
CC(C)(C)[C@@H]1NC(=O)O[C@@H]2CCC[C@H]2OC/C=C/C(F)(F)c2nc3ccccc3nc2O[C@@H]2C[C@@H](C(=O)N[C@]3(C(=O)NS(=O)(=O)C4(C)CC4)C[C@H]3C(F)F)N(C2)C1=O | CYP3A7 | enzyme activity | inhibitor | mass spectrometry | 5 min | IC50 | 12.1 µM
CN(C)C(=O)c1cc2cnc(Nc3ccc(N4CCNCC4)cn3)nc2n1C1CCCC1 | PDE4C | enzyme activity | inhibitor | TR-FRET |  | IC50 | 4.4 µM
OC[C@H]1O[C@@H](Oc2cc3c4c(c2)[C@@H]([C@@H]2c5cc(O)cc6c5[C@@H](c5cc(O)cc(O)c5[C@H]2c2ccc(O)cc2)[C@H](c2ccc(O)cc2)O6)[C@H](c2ccc(O)cc2)c2c(O)cc(O)cc2[C@H]4[C@H](c2ccc(O)cc2)O3)[C@H](O)[C@@H](O)[C@@H]1O | Pancreatic alpha-amylase | enzyme activity | inhibitor |  |  | IC50 | > 100 µM
COc1ccc2c(O[C@@H]3C[C@H]4C(=O)N[C@]5(C(=O)NS(=O)(=O)C6CC6)C[C@H]5/C=C\CCCCN(C)C(=O)[C@@H]4C3)cc(-c3nc(C(C)C)cs3)nc2c1C | CYP3A7 | enzyme activity | inhibitor | mass spectrometry | 5 min | IC50 | 16.1 µM
CCN(CC)c1ccc(/C=N/c2ccccc2F)c(O)c1 | Pancreatic alpha-amylase | enzyme activity | inhibitor | absorbance |  | IC50 | 255 µM
O=C(C=Cc1ccccc1)Nc1cc(-c2ccnc(N3CCC(O)CC3)c2)ccn1 | Retinoic acid receptor RXR-alpha (RXRA, Homo sapiens, UniProt P19793) | binding |  | SPR |  | Kd | 0.78 µM
CCc1c(C)nc(-c2ccc(Cl)s2)nc1Nc1ccc(CC(=O)O)cc1 | PDE4C | enzyme activity | inhibitor | FP |  | IC50 | ~63 µM
N=c1c[n+](N2CCOCC2)[n-]o1 | NAD-dependent protein deacylase sirtuin-5, mitochondrial (SIRT5, Homo sapiens, UniProt Q9NXA8) | enzyme activity | inhibitor | HPLC |  | IC50 | 8 µM
C[C@@H](O)[C@H](NC(=O)[C@H](Cc1ccc(O)cc1)NC(=O)[C@H](Cc1ccc(O)cc1)NC(=O)[C@H](CO)NC(=O)[C@H](CCCNC(=N)N)NC(=O)[C@H](Cc1c[nH]cn1)NC(=O)[C@@H](N)Cc1c[nH]c2ccccc12)C(=O)N[C@@H](Cc1c[nH]c2ccccc12)C(=O)N[C@@H](CC(N)=O)C(=O)O | ALB | binding |  | SPR |  | Kd | 6.12 µM
CC(C)(C)OC(=O)N[C@H]1CCCCC/C=C\[C@@H]2C[C@@]2(C(=O)NS(=O)(=O)C2CC2)NC(=O)[C@@H]2C[C@@H](OC(=O)N3Cc4cccc(F)c4C3)CN2C1=O | CYP3A7 | enzyme activity | inhibitor | mass spectrometry | 5 min | IC50 | 21.9 µM
Oc1ccc([C@@H]2c3c(O)cc(O)cc3[C@@H]3c4c(cc(O)c5c4[C@@H]2[C@H](c2ccc(O)cc2)[C@H]5c2cc(O)cc4c2[C@@H](c2cc(O)cc(O)c2)[C@H](c2ccc(O)cc2)O4)O[C@H]3c2ccc(O)cc2)cc1 | Pancreatic alpha-amylase | enzyme activity | inhibitor |  |  | IC50 | 6.1 µM
O=C1CCc2ccccc2O1 | Carbonic anhydrase 9 (CA9, Homo sapiens, UniProt Q16790) | enzyme activity | inhibitor | stopped-flow |  | Ki | 4.1 µM
CCN(CC)c1ccc(/C=N/c2ccc(Cl)cc2)c(O)c1 | Pancreatic alpha-amylase | enzyme activity | inhibitor | absorbance |  | IC50 | 63.5 µM
CC(C)C[C@H](NC(=O)[C@H](CC(N)=O)NC(=O)[C@H](Cc1c[nH]c2ccccc12)NC(=O)[C@@H](NC(=O)[C@H](Cc1ccc(O)cc1)NC(=O)[C@H](Cc1ccc(O)cc1)NC(=O)[C@H](CO)NC(=O)[C@H](CCCNC(=N)N)NC(=O)[C@H](Cc1c[nH]cn1)NC(=O)[C@@H](N)Cc1c[nH]c2ccccc12)[C@@H](C)O)C(=O)O | ALB | binding |  | SPR |  | Kd | 3.99 µM
